Published values from different studies.
Target: Dual serine/threonine and tyrosine protein kinase (DSTYK, Homo sapiens, UniProt Q6XUX3)
Residues used in one study (Q6XUX3 1-929): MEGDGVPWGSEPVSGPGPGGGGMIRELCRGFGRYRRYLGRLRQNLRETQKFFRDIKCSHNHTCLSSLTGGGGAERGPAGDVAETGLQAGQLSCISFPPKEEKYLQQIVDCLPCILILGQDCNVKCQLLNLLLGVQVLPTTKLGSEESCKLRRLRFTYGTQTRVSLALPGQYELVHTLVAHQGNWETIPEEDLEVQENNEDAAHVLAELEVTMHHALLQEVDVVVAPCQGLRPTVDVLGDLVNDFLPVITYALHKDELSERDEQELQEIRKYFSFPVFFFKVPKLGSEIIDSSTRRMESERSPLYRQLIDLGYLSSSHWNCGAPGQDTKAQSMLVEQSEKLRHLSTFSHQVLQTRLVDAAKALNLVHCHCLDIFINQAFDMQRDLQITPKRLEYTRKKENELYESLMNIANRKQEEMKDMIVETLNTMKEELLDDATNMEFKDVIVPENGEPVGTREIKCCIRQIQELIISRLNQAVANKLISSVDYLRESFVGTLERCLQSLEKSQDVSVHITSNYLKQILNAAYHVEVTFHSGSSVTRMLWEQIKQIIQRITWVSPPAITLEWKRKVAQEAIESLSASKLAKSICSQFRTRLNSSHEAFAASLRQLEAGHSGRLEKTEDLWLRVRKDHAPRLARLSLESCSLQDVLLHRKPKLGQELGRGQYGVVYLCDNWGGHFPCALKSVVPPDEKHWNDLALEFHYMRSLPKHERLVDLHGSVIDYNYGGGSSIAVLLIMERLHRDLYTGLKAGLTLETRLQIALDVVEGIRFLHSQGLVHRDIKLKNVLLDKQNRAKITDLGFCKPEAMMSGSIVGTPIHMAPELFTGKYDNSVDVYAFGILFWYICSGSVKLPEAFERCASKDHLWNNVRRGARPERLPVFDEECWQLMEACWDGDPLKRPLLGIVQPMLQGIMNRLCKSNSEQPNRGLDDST

| SMILES | test | setting | remaining binding |
| --- | --- | --- | --- |
| CN(C)c1nccc(-c2cnc3ncccn23)n1 | binding | 1 µM | 78% |
| Cc1cnc(Nc2ccc(C(=O)N3CCC(N4CCCC4)CC3)cc2)nc1-c1cc2ccccc2s1 | binding, competition with immobilised ligand | 1 µM | 22% |
| CN(C)c1ncc(F)c(-c2cnn3ncccc23)n1 | binding | 1 µM | 69% |
| NS(=O)(=O)c1cc(NC(=O)Cc2ccccc2)ccc1Oc1cccc(Cl)c1 | cell-free assay, competition with immobilised ligand | 1 µM | 83% |
| O=C(NCCCN1CCOCC1)c1ccc(Nc2ncc(Cl)c(-c3ccc(Cl)s3)n2)cc1 | binding, competition with immobilised ligand | 1 µM | 89% |
| C[C@@H]1CCN(c2nccc(-c3cnn4ncccc34)n2)C1 | binding | 1 µM | 77% |
| CCOC(=O)c1cc2cc(-c3cc(C(=O)NCc4ccc(C(=O)O)cc4)nn3C)ccc2[nH]1 | cell-free assay, competition with immobilised ligand | 0.1 µM | 69% |
| O=C(NCC1CCOCC1)c1n[nH]cc1NC(=O)c1c(F)cccc1F | binding, competition with immobilised ligand | 1 µM | 86% |
| COc1ncc2cc3ccccc3nc2c1C#N | cell-free assay, competition with immobilised ligand | 5 µM | 100% |
| COc1cnc(Nc2cccc(S(N)(=O)=O)c2)nc1N1CCN(c2ccccc2)C(=O)C1 | binding, competition with immobilised ligand | 1 µM | 89% |
| C[C@@H](c1ccc(-n2cnc3c(N)ncnc32)cc1)N1CCc2nn(C)c(Cc3ccccc3)c2C1=O | binding, competition with immobilised ligand | 0.1 µM | 58% |
| c1cncc(-c2cccc(Nc3nccc(NC4CCCCC4)n3)c2)c1 | binding, competition with immobilised ligand | 10 µM | 75% |
| CN(C)c1nccc(-c2cnn3ncccc23)n1 | binding | 1 µM | 96% |
| O=C(N1CCS(=O)(=O)CC1)N1C[C@H](c2ccc(OC(F)(F)F)cc2)C[C@H](c2nc(C3CC3)no2)C1 | cell-free assay, competition with immobilised ligand | 1 µM | 100% |
| O=C(NCCCN1CCOCC1)c1ccc(Nc2nccc(-c3cc4ccccc4s3)n2)cc1 | binding, competition with immobilised ligand | 1 µM | 76% |
| F[C@@H]1CCN(c2nccc(-c3cnn4ncccc34)n2)C1 | binding | 1 µM | 100% |
| CNC(=O)c1ccc(Nc2ncc(C(F)(F)F)c(NCc3nccnc3N(C)S(C)(=O)=O)n2)cc1 | cell-free assay, competition with immobilised ligand | 0.1 µM | 87% |
| CNC(=O)[C@@H]1CC[C@@H](n2c(-c3ccc4cnccc4c3)nc3ccc(C(=O)NCc4cccc(C(N)=O)c4)cc32)C1 | binding, competition with immobilised ligand | 1 µM | 100% |
| CO[C@@H](C)c1c(Nc2ccc([C@@H](N(C)C(=O)C3CCS(=O)(=O)CC3)C(F)(F)F)cc2)cnc2cc(Cl)nn12 | cell-free assay, competition with immobilised ligand | 1 µM | 100% |
| c1cnn2ncc(-c3ccnc(N4CCC45COC5)n3)c2c1 | binding | 1 µM | 79% |
| CC(C)(O)c1cncc(-c2nc3ccc(F)cc3n2C2CC2)c1 | cell-free assay, competition with immobilised ligand | 1 µM | 100% |
| N[C@@H]1CCN(c2nccc(-c3cnn4ncccc34)n2)C1 | binding | 1 µM | 100% |
